From ChEMBL document CHEMBL4152223 (Eur J Med Chem, 2018)
Converted amounts (≈) assume the structure as drawn.

Experiments:
[1] = Selectivity index, ratio of IC50 for human HepG2 cells to MIC for INH/RIF/rifabutine/STM/EMB resistant Mycobacterium tuberculosis 234/2005; assay type: toxicity; settings: read-out: Selectivity Index
How it was run: (§1)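 SI is calculated as HepG2 IC50 divided by MIC. HepG2 cells (passage 2-4) were grown in EMEM with 10% FBS, L-glutamine and non-essential amino acids. Compounds in DMSO were tested in triplicate at eight concentrations, and viability was read by MTS tetrazolium reduction. 10% DMSO served as the 0% viability control.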

[2] = tested on: Mycobacterium tuberculosis; assay: Antimycobacterial activity against INH/RIF/rifabutine/STM/EMB/OFX/clofazimine resistant Mycobacterium tuberculosis Praha 4 after 14 days; assay type: functional; settings: Praha 4, 336 h
How it was run: (§2)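 MIC against four MDR-TB strains and one XDR-TB strain, each inoculated at 10^-3 dilution, using the same broth method as for drug-susceptible M. tuberculosis. Concentrations tested were 1000 down to 1 µM in twofold-type steps (1000, 500, 250, 125, 62.5, 32, 16, 8, 4, 2, 1 µM). MIC is the lowest concentration with complete growth inhibition.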

[3] = tested on: Mycobacterium tuberculosis; assay: Antimycobacterial activity against INH/RIF/rifabutine/STM/EMB/clofazimine resistant Mycobacterium tuberculosis Praha 1 after 14 days; assay type: functional; settings: Praha 1, 336 h; how it was run: as §2
[4] = tested on: Mycobacterium tuberculosis; assay: Antimycobacterial activity against INH/RIF/rifabutine/STM resistant Mycobacterium tuberculosis 9449/2006 after 21 days; assay type: functional; settings: 9449/2006, 504 h; how it was run: as §2
[5] = Selectivity index, ratio of IC50 for human HepG2 cells to MIC for INH/RIF/rifabutine/STM resistant Mycobacterium tuberculosis 9449/2006; assay type: toxicity; settings: read-out: Selectivity Index; how it was run: as §1
[6] = tested on: Mycobacterium tuberculosis; assay: Antimycobacterial activity against INH/RIF/rifabutine/STM resistant Mycobacterium tuberculosis 9449/2006 after 14 days; assay type: functional; settings: 9449/2006, 336 h; how it was run: as §2
[7] = tested on: Mycobacterium tuberculosis; assay: Antimycobacterial activity against INH/RIF/rifabutine/STM/EMB resistant Mycobacterium tuberculosis 234/2005 after 14 days; assay type: functional; settings: 234/2005, 336 h; how it was run: as §2
[8] = Selectivity index, ratio of IC50 for human HepG2 cells to MIC for INH/RIF/rifabutine/STM/EMB/OFX/gentamicin/amikacin resistant Mycobacterium tuberculosis Praha 131; assay type: toxicity; settings: read-out: Selectivity Index; how it was run: as §1
[9] = Selectivity index, ratio of IC50 for human HepG2 cells to MIC for INH/RIF/rifabutine/STM/EMB/OFX/clofazimine resistant Mycobacterium tuberculosis Praha 4; assay type: toxicity; settings: read-out: Selectivity Index; how it was run: as §1
[10] = tested on: Mycobacterium tuberculosis; assay: Antimycobacterial activity against INH/RIF/rifabutine/STM/EMB/clofazimine resistant Mycobacterium tuberculosis Praha 1 after 21 days; assay type: functional; settings: Praha 1, 504 h; how it was run: as §2
[11] = tested on: Mycobacterium tuberculosis; assay: Antimycobacterial activity against INH/RIF/rifabutine/STM/EMB/OFX/clofazimine resistant Mycobacterium tuberculosis Praha 4 after 21 days; assay type: functional; settings: Praha 4, 504 h; how it was run: as §2
[12] = tested on: Mycobacterium tuberculosis; assay: Antimycobacterial activity against INH/RIF/rifabutine/STM/EMB/OFX/gentamicin/amikacin resistant Mycobacterium tuberculosis Praha 131 after 21 days; assay type: functional; settings: Praha 131, 504 h; how it was run: as §2
[13] = tested on: Mycobacterium tuberculosis; assay: Antimycobacterial activity against INH/RIF/rifabutine/STM/EMB/OFX/gentamicin/amikacin resistant Mycobacterium tuberculosis Praha 131 after 14 days; assay type: functional; settings: Praha 131, 336 h; how it was run: as §2
[14] = tested on: Mycobacterium tuberculosis; assay: Antimycobacterial activity against INH/RIF/rifabutine/STM/EMB resistant Mycobacterium tuberculosis 234/2005 after 21 days; assay type: functional; settings: 234/2005, 504 h; how it was run: as §2
[15] = Selectivity index, ratio of IC50 for human HepG2 cells to MIC for INH/RIF/rifabutine/STM/EMB/clofazimine resistant Mycobacterium tuberculosis Praha 1; assay type: toxicity; settings: read-out: Selectivity Index; how it was run: as §1
[16] = Selectivity ratio of MIC for INH/RIF/rifabutine/STM/EMB/clofazimine resistant Mycobacterium tuberculosis Praha 1 to MIC for Mycobacterium tuberculosis H37Rv; assay type: functional
[17] = Selectivity ratio of MIC for INH/RIF/rifabutine/STM resistant Mycobacterium tuberculosis 9449/2006 to MIC for Mycobacterium tuberculosis H37Rv; assay type: functional
[18] = Selectivity ratio of MIC for INH/RIF/rifabutine/STM/EMB/OFX/clofazimine resistant Mycobacterium tuberculosis Praha 4 to MIC for Mycobacterium tuberculosis H37Rv; assay type: functional
[19] = Selectivity ratio of MIC for INH/RIF/rifabutine/STM/EMB/OFX/gentamicin/amikacin resistant Mycobacterium tuberculosis Praha 131 to MIC for Mycobacterium tuberculosis H37Rv; assay type: functional
[20] = Selectivity ratio of MIC for INH/RIF/rifabutine/STM/EMB resistant Mycobacterium tuberculosis 234/2005 to MIC for Mycobacterium tuberculosis H37Rv; assay type: functional

SMILES	selectivity ratio [1]	MIC [2]	MIC [3]	MIC [4]	selectivity ratio [5]	MIC [6]	MIC [7]	selectivity ratio [8]	selectivity ratio [9]	MIC [10]	MIC [11]	MIC [12]	MIC [13]	MIC [14]	selectivity ratio [15]	Ratio [16]	Ratio [17]	Ratio [18]	Ratio [19]	Ratio [20]
CCCCCCCCCCCCNc1nnc(-c2ccncc2)o1	> 6.25	4 µM (≈ 1.32 µg/mL)	4 µM (≈ 1.32 µg/mL)	4 µM (≈ 1.32 µg/mL)	> 6.25	4 µM (≈ 1.32 µg/mL)	4 µM (≈ 1.32 µg/mL)	> 12.5	> 6.25	8 µM (≈ 2.64 µg/mL)	8 µM (≈ 2.64 µg/mL)	8 µM (≈ 2.64 µg/mL)	4 µM (≈ 1.32 µg/mL)	8 µM (≈ 2.64 µg/mL)	> 6.25					
CCNC(=O)NNC(=O)c1ccncc1	> 32	125 µM (≈ 26 µg/mL)	125 µM (≈ 26 µg/mL)	125 µM (≈ 26 µg/mL)	> 32	125 µM (≈ 26 µg/mL)	125 µM (≈ 26 µg/mL)	> 32	> 32	125 µM (≈ 26 µg/mL)	125 µM (≈ 26 µg/mL)	125 µM (≈ 26 µg/mL)	125 µM (≈ 26 µg/mL)	125 µM (≈ 26 µg/mL)	> 32					
CCCNC(=O)NNC(=O)c1ccncc1	> 312	16 µM (≈ 3.56 µg/mL)	16 µM (≈ 3.56 µg/mL)	16 µM (≈ 3.56 µg/mL)	> 312	16 µM (≈ 3.56 µg/mL)	16 µM (≈ 3.56 µg/mL)	> 312	> 312	16 µM (≈ 3.56 µg/mL)	16 µM (≈ 3.56 µg/mL)	16 µM (≈ 3.56 µg/mL)	16 µM (≈ 3.56 µg/mL)	16 µM (≈ 3.56 µg/mL)	> 312	< 125	< 125	< 125	< 125	< 125
CNC(=O)NNC(=O)c1ccncc1	> 80	62.5 µM (≈ 12.1 µg/mL)	62.5 µM (≈ 12.1 µg/mL)	62.5 µM (≈ 12.1 µg/mL)	> 80	62.5 µM (≈ 12.1 µg/mL)	62.5 µM (≈ 12.1 µg/mL)	> 80	> 80	62.5 µM (≈ 12.1 µg/mL)	62.5 µM (≈ 12.1 µg/mL)	62.5 µM (≈ 12.1 µg/mL)	32 µM (≈ 6.21 µg/mL)	62.5 µM (≈ 12.1 µg/mL)	> 80	< 125	< 125	< 125	< 125	< 125
